The results in this text go back to ChEMBL document CHEMBL3616384, “Benzimidazole derivatives protect against cytokine-induced apoptosis in pancreatic β-Cells” (Bioorg Med Chem Lett, 2015).

Molecules are shown by their SMILES. Calls of active or inactive are those of the source. The rule behind the calls is not given here.

Assay [1] can be described thus: (§1) Cytoprotective activity in rat INS-1E cells assessed as suppression of recombinant rat IL-1beta/recombinant mouse IFN-gamma and TNF-alpha-induced nitrite production after 48 hrs by Griess assay. The assay is classed as functional, cell-based. As to conditions: for IC50: Rattus norvegicus, INS-1E, 48 h. In a few lines:
(§2)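 Nitrite production was measured in INS-1E cells after 48 h with IL-1β 20 ng/mL, INF-γ 50 ng/mL and TNF-α 50 ng/mL plus increasing compound concentrations. Mean ± SD of 12 independent wells.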
For orientation: Griess reagent forms a coloured azo dye with nitrite.

The nature of assay [2]: (§3) Cytoprotective activity in rat INS-1E cells assessed as restoration of recombinant rat IL-1beta/recombinant mouse IFN-gamma and TNF-alpha-suppressed ATP level after 48 hrs by Cell Titer-Glo assay. It is filed as functional, cell-based. To be noted: for EC50: Rattus norvegicus, INS-1E, 48 h. In a few lines: (§4)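 INS-1E rat insulinoma cells exposed 48 h to IL-1β 20 ng/mL, INF-γ 50 ng/mL and TNF-α 50 ng/mL, with or without increasing compound concentrations. Cellular ATP was measured as a viability surrogate and normalized to untreated controls.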
In general terms: In ATP-based viability assays light output follows the ATP content of the culture.

The nature of assay [3]: (§5) Cytoprotective activity in rat INS-1E cells assessed as suppression of recombinant rat IL-1beta/recombinant mouse IFN-gamma and TNF-alpha-induced caspase-3 expression after 48 hrs by Caspase-Glo 3/7 assay. To be noted: for IC50: Rattus norvegicus, INS-1E, 48 h. The assay is classed as functional, cell-based. In a few lines:
(§6)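 INS-1E cells were given the 48 h cytokine cocktail (IL-1β 20 ng/mL, INF-γ 50 ng/mL, TNF-α 50 ng/mL) with rising compound concentrations. Caspase-3 activity, as a direct apoptosis readout, was normalized to untreated controls. Mean ± SD of 12 independent wells.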

In assay [4] the test system is INS-1E. Nature of the assay: (§7) Cytoprotective activity in rat INS-1E cells assessed as increase in recombinant rat IL-1beta/recombinant mouse IFN-gamma and TNF-alpha-suppressed glucose-stimulated insulin secretion preincubated for 48 hrs followed by KRBH buffer addition without glucose for 2 hrs and subsequently incubated with KRBH buffer in presence of glucose for 1 hr by ELISA. The assay is classed as functional, cell-based. In a few lines: (§8)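 Cytokine-exposed INS-1E cells (48 h; IL-1β 20 ng/mL, INF-γ 50 ng/mL, TNF-α 50 ng/mL) were co-treated with a compound dose series, and glucose-stimulated insulin secretion was measured. EC50 and maximum activity were derived from the dose-response. Mean ± SD of 2 independent experiments.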
A general note: An ELISA detects its analyte on a solid surface through an enzyme-linked reagent.

The nature of assay [5]: as §7. To be noted: for EC50: Rattus norvegicus, INS-1E. The assay is classed as functional, cell-based. In a few lines:
as §8

Assay [6] deals with INS-1E. The description is as §1. The assay is classed as functional, cell-based. In a few lines:
as §2

The test system of assay [7] is INS-1E. The description is as §3. The assay is classed as functional, cell-based. In short, it runs like this: as §4
Assay [8] is described as follows: Cytoprotective activity in rat INS-1E cells assessed as increase in recombinant rat IL-1beta/recombinant mouse IFN-gamma and TNF-alpha-suppressed glucose-stimulated insulin secretion at 5 uM preincubated for 48 hrs followed by KRBH buffer addition without glucose for 2 hrs and subsequently incubated with KRBH buffer in presence of glucose for 1 hr by ELISA relative to control. It is filed as functional. In short, it runs like this:
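After 48 h exposure to the cytokine cocktail (IL-1β 20 ng/mL, INF-γ 50 ng/mL, TNF-α 50 ng/mL) with 5 µM compound added, INS-1E insulin secretion was measured at low (2) and high (16) glucose. Results are compared with untreated and no-cytokine cells. Mean ± SD of 2 independent experiments.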

The subject of assay [9] is INS-1E. The assay is described as §5. The assay is classed as functional, cell-based. In a few lines:
as §6

Assay [10] relates to INS-1E. Nature of the assay: Cytoprotective activity in rat INS-1E cells assessed as restoration of recombinant rat IL-1beta/recombinant mouse IFN-gamma and TNF-alpha-suppressed ATP level at 2 uM after 48 hrs by Cell Titer-Glo assay. It is filed as functional, cell-based. In short, it runs like this: as §4

What is called IC50 is the concentration that gives 50% inhibition. A word on the EC50: it is the concentration needed to bring the measured effect to its halfway point. For `COc1ccc(/C=N/NC(=O)c2ccc(-c3nc4cc(C)c(C)cc4[nH]3)cc2)c(O)c1`, in assay [1], the “%max” value came to 18% and the IC50 was greater than 30 µM. Besides, in [2], the “%max” value came to 54% and the 50% effective concentration (EC50) is 29.3 µM. In assay [3], the “%max” value is given as 15% and the 50% inhibitory concentration (IC50) is greater than 30 µM. The “%max” value in the assay with INS-1E [4] was “inactive”.
With `Cc1cc2nc(-c3ccc(C(=O)N/N=C/c4ccc(O)c(O)c4)cc3)[nH]c2cc1C`, the “%max” value in assay [1] is given as 68%; in [2] it was 73%; in assay [3], 22%; in assay [5], 53%. The figures for the IC50 in assay [1] and in assay [3] were 17.6 µM and greater than 30 µM, respectively. Also, the EC50 in [2] came out at 16.7 µM.
Take `Cc1cc2nc(-c3ccc(C(=O)N/N=C/c4ccc(O)cc4O)cc3)[nH]c2cc1C`: the “%max” value in assay [1] was determined as 72%; in assay [2], 86%; in assay [3], 75%; in assay [5] it was 64%. Besides, the half-maximal inhibitory concentration (IC50) worked out at 17.5 µM in [1] and 16.4 µM in assay [3]. For the same compound, the EC50 in assay [2] was determined as 7.28 µM.
In the case of `Cc1cc2nc(-c3ccc(C(=O)N/N=C/c4cc(O)c(O)c(O)c4)cc3)[nH]c2cc1C`, the “%max” value in assay [1] came out at 85%; in assay [2] it was 98%; in assay [3] it was 68%; in assay [5], 91%. Further, the IC50 in [1] turned out to be 9.47 µM; in [3] it was 18.5 µM. The Activity entry with INS-1E [6], in the assay with INS-1E [7], in the assay with INS-1E [9] and with INS-1E [4] was “Dose-dependent effect” throughout. The values for the EC50 in assay [2] and in assay [5] were 0.968 µM and 5.41 µM, respectively. Also, the “fold change (FC)” value in [8] was greater than 3. Also, the result in the assay on INS-1E [10] was Active.
As for `COc1ccc(O)c(/C=N/NC(=O)c2ccc(-c3nc4cc(C)c(C)cc4[nH]3)cc2)c1`, in assay [1], the “%max” value is 20% and the IC50 is greater than 30 µM. For the same compound, in assay [2], the “%max” value was determined as 61% and the EC50 worked out at 25.3 µM. Further, in assay [3], the “%max” value was determined as 12% and the half-inhibitory concentration (IC50) is greater than 30 µM. Also, the “%max” value with INS-1E [4] was “inactive”.
Turning to `Cc1cc2nc(-c3ccc(C(=O)N/N=C/c4cccc(O)c4O)cc3)[nH]c2cc1C`, the “%max” value is recorded as 79% in assay [1], 89% in [2], 82% in [3] and 84% in assay [5]. For the same compound, the IC50 in [1] was determined as 11.4 µM; in assay [3], 9.48 µM. In addition, the Activity entry in the assay with INS-1E [6], in the assay with INS-1E [7], in the assay on INS-1E [9] and in the assay on INS-1E [4] was “Dose-dependent effect” in each case. Also, the 50% effective concentration (EC50) in assay [2] worked out at 3.17 µM; in assay [5], 8.32 µM.
Consider `Cc1cc2nc(-c3ccc(C(=O)N/N=C/c4cc(O)ccc4O)cc3)[nH]c2cc1C`, for which the “%max” value is 71% in assay [1], 93% in assay [2], 84% in [3] and 71% in assay [5]. The half-maximal inhibitory concentration (IC50) in [1] was 17.3 µM; in assay [3] it was 8.81 µM. Moreover, the Activity result with INS-1E [6], in the assay on INS-1E [7], in the assay on INS-1E [9] and in the assay with INS-1E [4] was “Dose-dependent effect” each time. The EC50 in assay [2] stood at 2.57 µM; in assay [5] it was 13.3 µM.
